ChEMBL document CHEMBL3763134, “Arylpiperidines as a new class of oxidosqualene cyclase inhibitors” (Eur J Med Chem, 2016)
The source made the active and inactive calls. The calls are words filed in the database; no cut-off is given here.

Tested on: Yarrowia lipolytica
Assay: Inhibition of ergosterol biosynthesis in Yarrowia lipolytica DSM 1345 at 0.2 to 0.5 times MIC after 48 hrs by GC-MS analysis
Type: functional, organism-based
Conditions: not given
How it was run: (§1)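 Whole-cell sterol-pattern assay analogous to the cholesterol one, run on S. cerevisiae, Yarrowia lipolytica and Candida glabrata; accumulation of precursor sterols and cellular ergosterol content followed.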

SMILES | inhibition
CN1CCC=C(c2ccc(CN(C)C/C=C/c3ccccc3)cc2)C1 | inactive
CN1CCCC(c2ccc3c(c2)CCC3N(C)Cc2ccc(Cl)cc2)C1 (racemic) | inactive
CN1CCC=C(c2ccc(CN(C)CCCc3ccccc3)cc2)C1 | inactive
CN1CCC=C(c2ccc(CN(C)Cc3ccc([N+](=O)[O-])cc3)cc2)C1 | inactive
CN1CCC=C(c2ccc(CN(C)Cc3ccc4ccccc4c3)cc2)C1 | inactive
CN1CCC(c2ccc(CN(C)Cc3ccc(Cl)cc3)cc2)CC1 | inactive
CN1CCC=C(c2ccc(CN(C)Cc3ccc(Cl)cc3)cc2)C1 | inactive
CN1CCC=C(c2ccc(CN(C)C/C=C/c3ccc([N+](=O)[O-])cc3)cc2)C1 | inactive

Tested on: Nakaseomyces glabratus
Assay: Inhibition of ergosterol biosynthesis in Candida glabrata DSM 11226 at 0.2 to 0.5 times MIC after 48 hrs by GC-MS analysis
Type: functional, organism-based
Conditions: not given
How it was run: as §1

SMILES | inhibition
CN1CCC=C(c2ccc(CN(C)C/C=C/c3ccccc3)cc2)C1 | inactive
CN1CCCC(c2ccc3c(c2)CCC3N(C)Cc2ccc(Cl)cc2)C1 (racemic) | inactive
CN1CCC=C(c2ccc(CN(C)CCCc3ccccc3)cc2)C1 | inactive
CN1CCC=C(c2ccc(CN(C)Cc3ccc([N+](=O)[O-])cc3)cc2)C1 | inactive
CN1CCC=C(c2ccc(CN(C)Cc3ccc4ccccc4c3)cc2)C1 | inactive
CN1CCC(c2ccc(CN(C)Cc3ccc(Cl)cc3)cc2)CC1 | inactive
CN1CCC=C(c2ccc(CN(C)Cc3ccc(Cl)cc3)cc2)C1 | inactive
CN1CCC=C(c2ccc(CN(C)C/C=C/c3ccc([N+](=O)[O-])cc3)cc2)C1 | inactive

Tested on: Saccharomyces cerevisiae
Assay: Inhibition of ergosterol biosynthesis in Saccharomyces cerevisiae DSM 1333 at 0.2 to 0.5 times MIC after 48 hrs by GC-MS analysis
Type: functional, organism-based
Conditions: not given
How it was run: as §1

SMILES | inhibition
CN1CCC=C(c2ccc(CN(C)C/C=C/c3ccccc3)cc2)C1 | inactive
CN1CCCC(c2ccc3c(c2)CCC3N(C)Cc2ccc(Cl)cc2)C1 (racemic) | inactive
CN1CCC=C(c2ccc(CN(C)CCCc3ccccc3)cc2)C1 | inactive
CN1CCC=C(c2ccc(CN(C)Cc3ccc([N+](=O)[O-])cc3)cc2)C1 | inactive
CN1CCC=C(c2ccc(CN(C)Cc3ccc4ccccc4c3)cc2)C1 | inactive
CN1CCC(c2ccc(CN(C)Cc3ccc(Cl)cc3)cc2)CC1 | inactive
CN1CCC=C(c2ccc(CN(C)Cc3ccc(Cl)cc3)cc2)C1 | inactive
CN1CCC=C(c2ccc(CN(C)C/C=C/c3ccc([N+](=O)[O-])cc3)cc2)C1 | inactive

Tested on: not listed separately
Assay: Inhibition of Trypanosoma cruzi OSC expressed in recombinant Saccharomyces cerevisiae SMY8 using [14C]-(3S)-2,3-oxidosqualene as substrate
Conditions: not given
How it was run: (§2)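 Homogenates of yeast cultures (SMY8 expressing human or T. cruzi OSC; wild-type S. cerevisiae FL100) incubated with radiolabelled 2,3-oxidosqualene at increasing inhibitor concentrations; IC50 as mean of two separate experiments, each in duplicate.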

SMILES | IC50
CN1CCC=C(c2ccc(CN(C)C/C=C/c3ccccc3)cc2)C1 | > 10 µM
CN(Cc1ccc(C2CCCN(C)C2)cc1)Cc1ccc2ccccc2c1 (racemic) | > 10 µM
CN1CCCC(c2ccc3c(c2)CCC3N(C)Cc2ccc(Cl)cc2)C1 (racemic) | > 10 µM
CN(Cc1ccc(Cl)cc1)Cc1ccc(C2CCCN(C)C2)cc1 (centres undefined) | > 10 µM
CN1CCC=C(c2ccc(CN(C)Cc3ccc4ccccc4c3)cc2)C1 | > 10 µM
CN1CCC(c2ccc(CN(C)Cc3ccc(Cl)cc3)cc2)CC1 | > 10 µM
CN1CCC=C(c2ccc(CN(C)Cc3ccc(Cl)cc3)cc2)C1 | > 10 µM
CN(C/C=C/c1ccccc1)Cc1ccc(C2CCCN(C)C2)cc1 (centres undefined) | > 10 µM

Target: T1, 7-dehydrocholesterol reductase (Homo sapiens) (UniProt Q9UBM7)
T1 sequence (whole entry): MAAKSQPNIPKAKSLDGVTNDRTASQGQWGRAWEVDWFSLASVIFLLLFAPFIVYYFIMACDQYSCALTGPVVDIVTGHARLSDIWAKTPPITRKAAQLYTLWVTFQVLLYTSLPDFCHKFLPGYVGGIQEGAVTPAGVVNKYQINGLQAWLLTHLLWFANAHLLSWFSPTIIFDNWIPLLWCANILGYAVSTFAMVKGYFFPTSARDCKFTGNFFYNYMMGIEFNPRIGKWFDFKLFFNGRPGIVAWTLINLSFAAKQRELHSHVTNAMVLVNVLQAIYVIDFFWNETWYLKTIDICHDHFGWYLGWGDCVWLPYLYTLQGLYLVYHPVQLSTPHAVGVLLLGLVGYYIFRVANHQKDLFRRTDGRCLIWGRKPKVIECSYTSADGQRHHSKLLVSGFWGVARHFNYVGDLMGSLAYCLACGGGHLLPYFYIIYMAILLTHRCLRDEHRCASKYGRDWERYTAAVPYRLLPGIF
Assay: Inhibition of 7-dehydrocholesterol reductase in human HL60 cells assessed as accumulation of 7-dehydrocholesterol by GC-MS method
Type: cell-based
Conditions: HL-60
How it was run: (§3)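 Qualitative whole-cell screen: human HL-60 cells incubated with compound, then lysed and extracted; sterol pattern analysed by GC-MS. Enzyme target assigned from characteristic precursor accumulation: 2,3-oxidosqualene for OSC, 7-dehydrocholesterol for dehydrocholesterol reductase.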

SMILES | inhibition
CN(Cc1ccc(Cl)cc1)Cc1cn(C2CCCN(C)C2)nn1 (racemic) | Active

Target: T2, Lanosterol synthase (Homo sapiens, UniProt P48449)
T2 sequence (P48449 whole entry): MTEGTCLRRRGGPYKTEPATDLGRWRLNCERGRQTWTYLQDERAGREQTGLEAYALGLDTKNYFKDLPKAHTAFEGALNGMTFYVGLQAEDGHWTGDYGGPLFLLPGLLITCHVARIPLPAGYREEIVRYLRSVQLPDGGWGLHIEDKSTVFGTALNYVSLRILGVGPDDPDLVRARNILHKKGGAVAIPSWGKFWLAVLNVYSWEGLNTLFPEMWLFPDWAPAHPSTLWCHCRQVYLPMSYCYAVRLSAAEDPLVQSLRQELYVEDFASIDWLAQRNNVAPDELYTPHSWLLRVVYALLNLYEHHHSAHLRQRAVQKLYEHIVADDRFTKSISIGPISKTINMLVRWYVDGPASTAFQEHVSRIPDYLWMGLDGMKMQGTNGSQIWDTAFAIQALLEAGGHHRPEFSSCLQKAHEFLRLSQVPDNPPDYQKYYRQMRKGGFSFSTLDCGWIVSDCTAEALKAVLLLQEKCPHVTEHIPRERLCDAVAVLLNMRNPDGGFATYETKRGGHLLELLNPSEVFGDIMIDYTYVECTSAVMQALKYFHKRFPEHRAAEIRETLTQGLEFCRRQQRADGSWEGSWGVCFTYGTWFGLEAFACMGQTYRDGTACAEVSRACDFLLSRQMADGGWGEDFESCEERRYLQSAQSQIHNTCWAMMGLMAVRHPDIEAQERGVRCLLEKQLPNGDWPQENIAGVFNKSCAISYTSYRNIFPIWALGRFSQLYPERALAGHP
Assay: Inhibition of human OSC expressed in recombinant Saccharomyces cerevisiae SMY8 using [14C]-(3S)-2,3-oxidosqualene as substrate
Conditions: not given
How it was run: as §2

SMILES | IC50
CN1CCC=C(c2ccc(CN(C)C/C=C/c3ccccc3)cc2)C1 | 5.28 µM
CN(Cc1ccc(C2CCCN(C)C2)cc1)Cc1ccc2ccccc2c1 (racemic) | 8.51 µM
CN1CCCC(c2ccc3c(c2)CCC3N(C)Cc2ccc(Cl)cc2)C1 (racemic) | 4.22 µM
CN(Cc1ccc(Cl)cc1)Cc1ccc(C2CCCN(C)C2)cc1 (centres undefined) | 2.06 µM
CN1CCC=C(c2ccc(CN(C)Cc3ccc4ccccc4c3)cc2)C1 | > 10 µM
CN1CCC(c2ccc(CN(C)Cc3ccc(Cl)cc3)cc2)CC1 | 0.51 µM
CN1CCC=C(c2ccc(CN(C)Cc3ccc(Cl)cc3)cc2)C1 | 2.51 µM
CN(C/C=C/c1ccccc1)Cc1ccc(C2CCCN(C)C2)cc1 (centres undefined) | 2.06 µM

Target: T3, Lanosterol synthase (Homo sapiens) (UniProt P48449)
T3 sequence (whole entry): T2 sequence (P48449 whole entry)
Assay: Inhibition of OSC in human HL60 cells assessed as accumulation of 2,3-oxidosqualene by GC-MS method
Type: cell-based
Conditions: HL-60
How it was run: as §3

SMILES | inhibition
CN1CCC=C(c2ccc(CN(C)C/C=C/c3ccccc3)cc2)C1 | Active
CN(CCCc1ccccc1)Cc1ccc(C2CCCN(C)C2)cc1 (racemic) | Active
CN(Cc1ccc(C2CCCN(C)C2)cc1)Cc1ccc2ccccc2c1 (racemic) | Active
CN1CCCC(c2ccc3c(c2)CCC3N(C)Cc2ccc(Cl)cc2)C1 (racemic) | Active
CN(Cc1ccc(Cl)cc1)Cc1ccc(C2CCCN(C)C2)cc1 (centres undefined) | Active
CN1CCC=C(c2ccc(CN(C)CCCc3ccccc3)cc2)C1 | Active
CN1CCC=C(c2ccc(CN(C)Cc3ccc([N+](=O)[O-])cc3)cc2)C1 | Active
CN1CCC=C(c2ccc(CN(C)Cc3ccc4ccccc4c3)cc2)C1 | Active
CN1CCC(c2ccc(CN(C)Cc3ccc(Cl)cc3)cc2)CC1 | Active
CN1CCC=C(c2ccc(CN(C)Cc3ccc(Cl)cc3)cc2)C1 | Active
CN(C/C=C/c1ccccc1)Cc1ccc(C2CCCN(C)C2)cc1 (centres undefined) | Active
CN1CCC=C(c2ccc(CN(C)C/C=C/c3ccc([N+](=O)[O-])cc3)cc2)C1 | Active

Tested on: not listed separately
Assay: Inhibition of Saccharomyces cerevisiae FL100 wild type OSC using [14C]-(3S)-2,3-oxidosqualene as substrate
Conditions: not given
How it was run: as §2

SMILES | IC50
CN1CCC=C(c2ccc(CN(C)C/C=C/c3ccccc3)cc2)C1 | > 10 µM
CN(Cc1ccc(C2CCCN(C)C2)cc1)Cc1ccc2ccccc2c1 (racemic) | > 10 µM
CN1CCCC(c2ccc3c(c2)CCC3N(C)Cc2ccc(Cl)cc2)C1 (racemic) | > 10 µM
CN(Cc1ccc(Cl)cc1)Cc1ccc(C2CCCN(C)C2)cc1 (centres undefined) | > 10 µM
CN1CCC=C(c2ccc(CN(C)Cc3ccc4ccccc4c3)cc2)C1 | > 10 µM
CN1CCC(c2ccc(CN(C)Cc3ccc(Cl)cc3)cc2)CC1 | 4.83 µM
CN1CCC=C(c2ccc(CN(C)Cc3ccc(Cl)cc3)cc2)C1 | 6.35 µM
CN(C/C=C/c1ccccc1)Cc1ccc(C2CCCN(C)C2)cc1 (centres undefined) | > 10 µM

Tested on: not listed separately
Assay: Cytotoxicity against human HL60 cells after 24 hrs by MTT assay
Type: cell-based
Conditions: HL-60, 24 h
How it was run: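 MTT assay on human leukaemia HL-60 cells, following Mosmann; cisplatin as reference; triplicate experiments.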

SMILES | IC50
CN1CCC=C(c2ccc(CN(C)C/C=C/c3ccccc3)cc2)C1 | > 50 µM
CN(CCCc1ccccc1)Cc1ccc(C2CCCN(C)C2)cc1 (racemic) | > 50 µM
CN(Cc1ccc(Cl)cc1)Cc1cn(C2CCCN(C)C2)nn1 (racemic) | > 50 µM
CN(Cc1ccc(C2CCCN(C)C2)cc1)Cc1ccc2ccccc2c1 (racemic) | 40 µM
CN1CCCC(c2ccc3c(c2)CCC3N(C)Cc2ccc(Cl)cc2)C1 (racemic) | > 50 µM
CN(Cc1ccc(Cl)cc1)Cc1ccc(C2CCCN(C)C2)cc1 (centres undefined) | > 50 µM
CN1CCC=C(c2ccc(CN(C)CCCc3ccccc3)cc2)C1 | > 50 µM
CN1CCC=C(c2ccc(CN(C)Cc3ccc([N+](=O)[O-])cc3)cc2)C1 | 28 µM
CN1CCC=C(c2ccc(CN(C)Cc3ccc4ccccc4c3)cc2)C1 | > 50 µM
CN1CCC(c2ccc(CN(C)Cc3ccc(Cl)cc3)cc2)CC1 | > 50 µM
CN1CCC=C(c2ccc(CN(C)Cc3ccc(Cl)cc3)cc2)C1 | > 50 µM
CN(C/C=C/c1ccccc1)Cc1ccc(C2CCCN(C)C2)cc1 (centres undefined) | > 50 µM
CN1CCC=C(c2ccc(CN(C)C/C=C/c3ccc([N+](=O)[O-])cc3)cc2)C1 | > 50 µM

Tested on: HL-60
Assay: Inhibition of total cholesterol biosynthesis in human HL60 cells assessed as incorporation of 2-13C-acetate by GC-MS analysis
Type: functional, cell-based
Conditions: not given
How it was run: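 HL-60 cells incubated with inhibitor in presence of 2-13C-acetate; newly made 13C-labelled cholesterol distinguished from unlabelled pre-existing cholesterol by GC-MS after extraction; IC50 for total cholesterol biosynthesis derived; triplicate experiments.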

SMILES | IC50
CN1CCC=C(c2ccc(CN(C)C/C=C/c3ccccc3)cc2)C1 | 0.68 µM
CN(Cc1ccc(C2CCCN(C)C2)cc1)Cc1ccc2ccccc2c1 (racemic) | 1.32 µM
CN1CCCC(c2ccc3c(c2)CCC3N(C)Cc2ccc(Cl)cc2)C1 (racemic) | 0.14 µM
CN(Cc1ccc(Cl)cc1)Cc1ccc(C2CCCN(C)C2)cc1 (centres undefined) | 1.29 µM
CN1CCC=C(c2ccc(CN(C)Cc3ccc([N+](=O)[O-])cc3)cc2)C1 | 2.29 µM
CN1CCC=C(c2ccc(CN(C)Cc3ccc4ccccc4c3)cc2)C1 | 0.37 µM
CN1CCC(c2ccc(CN(C)Cc3ccc(Cl)cc3)cc2)CC1 | 0.26 µM
CN1CCC=C(c2ccc(CN(C)Cc3ccc(Cl)cc3)cc2)C1 | 2.14 µM
CN(C/C=C/c1ccccc1)Cc1ccc(C2CCCN(C)C2)cc1 (centres undefined) | 1.1 µM
CN1CCC=C(c2ccc(CN(C)C/C=C/c3ccc([N+](=O)[O-])cc3)cc2)C1 | 1.28 µM
